≈ marks a conversion by molar mass, not a printed value.
Legend:
P388 [1] = experiment: Maximum effect on P388 murine leukemia in mice at a dose of 32.0 mg/kg; type: functional, Mus musculus
Procedure, shortened: (§1)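 P388 leukemia, 10^6 ascites cells implanted in CDF1 female mice; single dose on day 1, six mice per dose, 10 saline controls, concurrent mitomycin C control group per experiment. Max effect = % T/C (median survival time treated/control × 100) at optimal dose.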

P388 [2] = experiment: Minimum effective dose of compound against P388 murine leukemia in mice; type: functional; conditions: Mus musculus, read-out: MED
Procedure, shortened: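 P388 ascites leukemia (10^6 cells) in CDF1 female mice, dosed once on day 1, six mice per dose, saline controls (10). Minimal effective dose defined as dose giving % T/C = 125, from median survival times.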

HCT-116 [3] = experiment: Antitumor activity against HCT116 human colon carcinoma cell line; type: functional, cell-based
Procedure, shortened: (§2)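 Crystal violet staining of cultured tumour cells. The stain was solubilized in 0.1 M AcOH-EtOH (1:1 v/v) and optical density read at 590 nm. IC50 came from linear regression of the absorbance data. Compounds were in DMSO vehicle; mitomycin C was in DMSO/saline. Indoloquinone values are the mean of two experiments per cell line.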

A549 [4] = experiment: Antitumor activity against A549 human lung carcinoma cell line; type: functional, cell-based; procedure, shortened: as §2
[5] = Antitumor activity against SW1271 human lung carcinoma cell line; type: functional, cell-based; procedure, shortened: as §2
B16-F10 = experiment: Antitumor activity against B16-F10 murine melanoma cell line; type: functional, cell-based; conditions: Mus musculus; procedure, shortened: as §2
Homo sapiens = species: Homo sapiens; experiment: Antitumor activity against moser human colon carcinoma cell line; type: functional; procedure, shortened: as §2
B16 = experiment: Antitumor activity against B16-BN murine melanoma cell line; type: functional, cell-based; conditions: Mus musculus; procedure, shortened: as §2
P388 [6] = experiment: Maximum effect against P388 murine leukemia in mice at a dose of 25.6 mg/kg; type: functional, Mus musculus
P388 [7] = experiment: Maximum effect on P388 murine leukemia in mice at a dose of 12.8 mg/kg; type: functional, Mus musculus; procedure, shortened: as §1
[8] = Antitumor activity against SW900 human lung carcinoma cell line; type: functional, cell-based; procedure, shortened: as §2
P388 [9] = experiment: Maximum effect on P388 murine leukemia in mice at a dose of 51.2 mg/kg; type: functional, Mus musculus
A549 [10] = experiment: Antitumor activity against A549 human lung carcinoma cell line in experiment 2; type: functional, cell-based
Procedure, shortened: (§3)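 Cell growth in A549 and HCT-116 cultures was read by tetrazolium staining, with an IC50 reported for each of two separate experiments.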

HCT-116 [11] = experiment: Antitumor activity against HCT116 human colon carcinoma cell line experiment 1; type: functional, cell-based; procedure, shortened: as §3
A549 [12] = experiment: Antitumor activity against A549 human lung carcinoma cell line in experiment 1; type: functional, cell-based; procedure, shortened: as §3
HCT-116 [13] = experiment: Antitumor activity against HCT116 human colon carcinoma cell line experiment 2; type: functional, cell-based; procedure, shortened: as §3
P388 [14] = experiment: Maximum effect on P388 murine leukemia in mice at a dose of 6.4 mg/kg; type: functional, Mus musculus
P388 [15] = experiment: Maximum effect on P388 murine leukemia in mice at a dose of 25.6 mg/kg

Row | SMILES | IC50 (HCT-116 [3]) | IC50 (A549 [4]) | IC50 [5] | IC50 (B16-F10) | IC50 (Homo sapiens) | IC50 (B16) | IC50 [8] | IC50 (A549 [10]) | IC50 (HCT-116 [11]) | IC50 (A549 [12]) | IC50 (HCT-116 [13]) | T/C (P388 [1]) | minimal effective dose (P388 [2]) | T/C (P388 [6]) | T/C (P388 [7]) | T/C (P388 [9]) | T/C (P388 [14]) | T/C (P388 [15])
1 | CNC(=O)OCc1c2c(n(C)c1COC(=O)NC)C(=O)C(C)=C(N1CC1)C2=O | 0.17 µg/mL (≈ 0.435 µM) | 0.03 µg/mL (≈ 0.0768 µM) | 2.7 µg/mL (≈ 6.92 µM) | 0.66 µg/mL (≈ 1.69 µM) | 0.13 µg/mL (≈ 0.333 µM) | 1.6 µg/mL (≈ 4.1 µM) | – | – | – | – | – | 145% | 14.5 mg/kg | – | – | – | – | –
2 | CNC(=O)OCc1c2c(n(C)c1COC(C)=O)C(=O)C(C)=C(N1CC1)C2=O | 0.065 µg/mL (≈ 0.173 µM) | < 0.02 µg/mL | 0.73 µg/mL (≈ 1.94 µM) | 0.39 µg/mL (≈ 1.04 µM) | 0.035 µg/mL (≈ 0.0932 µM) | 0.27 µg/mL (≈ 0.719 µM) | – | – | – | – | – | – | – | – | 114% | – | – | –
3 | CO[C@@]12[C@H](COC(N)=O)C3=C(C(=O)C(C)=C(N)C3=O)N1C[C@@H]1N[C@@H]12 [MITOMYCIN] | 1.1 µg/mL (≈ 3.29 µM) | 0.47 µg/mL (≈ 1.41 µM) | 8.1 µg/mL (≈ 24.2 µM) | 1.5 µg/mL (≈ 4.49 µM) | 2.8 µg/mL (≈ 8.37 µM) | 3.6 µg/mL (≈ 10.8 µM) | 0.24 µg/mL (≈ 0.718 µM) | 0.08 µg/mL (≈ 0.239 µM) | 0.015 µg/mL (≈ 0.0449 µM) | 0.015 µg/mL (≈ 0.0449 µM) | 0.01 µg/mL (≈ 0.0299 µM) | – | – | – | – | – | – | –
4 | CNC(=O)OCc1c2c(n(C)c1C(C)OC(C)=O)C(=O)C(C)=C(OC)C2=O (stereo unspecified) | – | – | – | – | – | – | – | 0.065 µg/mL (≈ 0.172 µM) | 0.06 µg/mL (≈ 0.159 µM) | 0.075 µg/mL (≈ 0.198 µM) | 0.06 µg/mL (≈ 0.159 µM) | – | – | – | – | – | – | –

Further lines, with some results ahead:

Row | IC50 (HCT-116 [3]) | IC50 (A549 [4]) | IC50 [5] | IC50 (B16-F10) | IC50 (Homo sapiens) | IC50 (B16) | IC50 [8] | IC50 (A549 [10]) | IC50 (HCT-116 [11]) | IC50 (A549 [12]) | IC50 (HCT-116 [13]) | SMILES | T/C (P388 [1]) | minimal effective dose (P388 [2]) | T/C (P388 [6]) | T/C (P388 [7]) | T/C (P388 [9]) | T/C (P388 [14]) | T/C (P388 [15])
5 | 3.7 µg/mL (≈ 10.2 µM) | 1.6 µg/mL (≈ 4.39 µM) | 7.9 µg/mL (≈ 21.7 µM) | 13.3 µg/mL (≈ 36.5 µM) | 3.1 µg/mL (≈ 8.51 µM) | 9.5 µg/mL (≈ 26.1 µM) | – | – | – | – | – | CNC(=O)OCc1c2c(n(C)c1COC(=O)NC)C(O)=C(C)C(=N)C2=O | – | – | 120% | – | – | – | –
6 | 0.065 µg/mL (≈ 0.178 µM) | – | 0.47 µg/mL (≈ 1.29 µM) | 0.2 µg/mL (≈ 0.549 µM) | 0.09 µg/mL (≈ 0.247 µM) | – | 0.04 µg/mL (≈ 0.11 µM) | – | – | – | – | CNC(=O)OCc1c2c(n(C)c1COC(C)=O)C(=O)C(C)=C(OC)C2=O | – | – | – | – | 105% | – | –
7 | < 0.03 µg/mL | – | 0.14 µg/mL (≈ 0.369 µM) | < 0.03 µg/mL | < 0.03 µg/mL | – | < 0.03 µg/mL | – | – | – | – | CNC(=O)OCc1c2c(n(C)c1COC(=O)NC)C(=O)C(C)=C(OC)C2=O | – | – | – | – | – | 100% | –
8 | > 31 µg/mL | > 3.1 µg/mL | > 31 µg/mL | > 31 µg/mL | 12.8 µg/mL (≈ 36.6 µM) | 14 µg/mL (≈ 40.1 µM) | – | – | – | – | – | CNC(=O)OCc1c2c(n(C)c1COC(C)=O)C(O)=C(C)C(=N)C2=O | – | – | – | – | – | – | 105%

From ChEMBL document CHEMBL1124560, “New 2-substituted indoloquinone mitomycin analogues” (J Med Chem, 1989)
